Screening results: PubChem BioAssay, several laboratories
This is a sample that favours compounds with a hit; in the whole collection about 4.1% have one here.
MC4R antagonist: antagonists of human melanocortin 4 receptor (MC4R) | AID 540295 | inhibition, % at 6.5 µM | 0.48% of 360,000 active | MC4R-expressing cells, MTII-stimulated cAMP, LANCE TR-FRET | P32245;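 active = inhibition above its plate's cutoff, the mean of tested wells on that plate plus 3 SD, cut at about 29% in these data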
Target sequence (P32245 whole entry, looked up): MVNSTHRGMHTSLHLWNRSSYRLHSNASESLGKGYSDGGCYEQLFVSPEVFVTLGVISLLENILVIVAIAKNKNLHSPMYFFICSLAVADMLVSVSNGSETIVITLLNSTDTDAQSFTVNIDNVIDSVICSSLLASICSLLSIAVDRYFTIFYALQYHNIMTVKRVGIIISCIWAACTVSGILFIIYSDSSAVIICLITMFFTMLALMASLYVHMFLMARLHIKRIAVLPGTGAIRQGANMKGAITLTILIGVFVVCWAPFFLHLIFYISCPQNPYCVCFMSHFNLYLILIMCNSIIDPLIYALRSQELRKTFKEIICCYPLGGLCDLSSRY
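System: U2OS-MC4R stable cell line; Technique: Eu-cAMP/anti-cAMP TR-FRET, emission 671 nm; Repeats: single well per compound; Also added: Melanotan II; Dosing: one concentration, 6.5 µM nominal; Schedule: 30-min compound, 1-h challenge, 1-h detection, room temperature.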
MC4R ag barr: activates human MC4R beta-arrestin recruitment; activation, % at 8.9 µM; U2OS MC4R beta-arrestin complementation, luminescence; percent of melanotan II response, DMSO zero; 0.98% of 360,000 active; AID 540308; P32245;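 active = activation above a per-plate cutoff, the mean activation of sample wells on that plate plus 3 SD, cut at about 8% in these data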
MPTP block: blocks calcium-induced mitochondrial swelling | inhibition, % at 10 µM | 1.4% of 360,000 active | isolated mouse mitochondria, Ca2+ swelling absorbance, 30 min;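 active = inhibition of 50% or more, scaled per plate between neutral and stimulator controls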
SMARCA2 act: SMARCA2 function activation, primary screen; AID 652017; 1% of 370,000 active; MG213 cells, MMTV-luciferase reporter, dexamethasone, overnight; activation, % at 9.1 µM; in the data active = activation above about 7.8%
ATG4B inh: blocks human ATG4B protease cleavage of LC3 substrate | ATG4B cleavage of LC3-PLA2, NBD-HPC fluorescence, 1 h | inhibition, % at 8.33 µM | 0.51% of 340,000 active | AID 504462; in the data active = inhibition above about 40%
Target sequence (Q9Y4P1 whole entry, looked up): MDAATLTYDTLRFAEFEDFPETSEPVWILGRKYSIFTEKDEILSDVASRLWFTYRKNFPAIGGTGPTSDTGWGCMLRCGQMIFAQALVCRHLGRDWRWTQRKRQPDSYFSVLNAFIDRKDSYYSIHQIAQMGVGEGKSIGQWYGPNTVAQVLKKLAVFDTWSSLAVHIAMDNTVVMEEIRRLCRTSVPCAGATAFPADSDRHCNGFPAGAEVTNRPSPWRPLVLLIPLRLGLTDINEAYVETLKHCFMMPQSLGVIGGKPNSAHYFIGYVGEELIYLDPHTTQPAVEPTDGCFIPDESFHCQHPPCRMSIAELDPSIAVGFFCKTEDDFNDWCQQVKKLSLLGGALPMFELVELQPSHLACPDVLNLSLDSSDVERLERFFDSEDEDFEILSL
cAMP nonselect: nonselective cAMP signaling inhibitor, MC4R antagonist counter-screen | shares compounds with MC4R antagonist | parental U2OS, forskolin cAMP, LANCE TR-FRET | inhibition, % at 6.5 µM | 26% of 1,600 active;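 active = mean inhibition over triplicates above the low-control well mean plus 3 SD, set per campaign, cut at about 13% in these data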;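 note: signal is single emission at 671 nm which falls as cellular cAMP rises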
MC4R antag conf: human MC4R cAMP antagonism confirmation. inhibition, % at 6.5 µM. shares compounds with MC4R antagonist. 27% of 1,600 active. MC4R-expressing cells, MTII-stimulated cAMP, TR-FRET; in the data active = inhibition above about 29%
Of the large screens only hits and unclear results are named; the others gave an inactive call (follow-up assays come after a bar, where shown); ! = not active in a repeat.

O=C1CCCC2=C1[C@@]1(O[C@H]3C=CC=CN23)C(=O)N(c2ccccc2)c2ccccc21	none (no result: MC4R antagonist, MC4R ag barr, MPTP block, ATG4B inh)
COc1ccc(-c2cc(-c3cccs3)c(C#N)c(SCC(=O)NCc3ccco3)n2)cc1	none (no result: SMARCA2 act)
O=C(Nc1nc2cc(Cl)ccc2s1)C1CCCN(S(=O)(=O)c2cccc3cccnc23)C1 (stereo not given)	MC4R antagonist 29 (no result: SMARCA2 act) | cAMP nonselect inactive | MC4R antag conf inactive
O=C(Nc1ccc(Cl)c(Cl)c1)c1ccncc1	none
COc1ccc(C(=O)/C=C/C(=O)N(Cc2ccc3c(c2)OCO3)C(C(=O)NC2CCCCC2)c2ccncc2)c(O)c1 (stereo not given)	none
CCC(Sc1nc2ccsc2c(=O)n1Cc1ccc(C(=O)O)cc1)C(=O)Nc1cc(Cl)ccc1C (stereo not given)	MC4R antagonist 37 (no result: ATG4B inh) | cAMP nonselect inactive | MC4R antag conf inactive
COc1cccc(/C=C2/Sc3ccc(C(=O)NCCCN4CCCC4)cc3NC2=O)c1	none
CCOc1cc(N2CCOCC2)c(OCC)cc1NC(=O)COC(=O)COc1ccc(C#N)cc1	MC4R antagonist 30.9 | cAMP nonselect inactive | MC4R antag conf inactive
COCc1[nH]nc2c1C(c1ccccc1)NC2=O (stereo not given)	none (no result: MC4R antagonist, MC4R ag barr, MPTP block, ATG4B inh)
COCCCN1C(=O)[C@H](CC(=O)N2CCCCC2)[C@]2(C(=O)OC)CCCCC=C12	none (no result: MC4R antagonist, MC4R ag barr, MPTP block, ATG4B inh)
Brc1ccc(-c2nn3c(-c4ccco4)nnc3s2)o1	MC4R antagonist 45 | cAMP nonselect 26 | MC4R antag conf 39
COc1ccc(C(=O)/C=C/C(=O)N(CC(=O)NC2CCCCC2)Cc2cccs2)c(O)c1	MC4R antagonist 31.8 | cAMP nonselect inactive | MC4R antag conf inactive
COc1ccccc1CNC(=O)C(C)Sc1ccsc1[N+](=O)[O-] (stereo not given)	MC4R antagonist 30 | cAMP nonselect inactive | MC4R antag conf inactive
Cc1csc(CN(C)C(=O)CC2C(=O)NCCN2Cc2ccc(-c3ccccc3)cc2)n1 (stereo not given)	MC4R antagonist 29 | cAMP nonselect inactive | MC4R antag conf inactive
Cc1cc(C=O)c(C)n1-c1cccc(C(=O)O)c1	MC4R antagonist 33 | cAMP nonselect inactive | MC4R antag conf inactive
CCCN(CCC)S(=O)(=O)c1ccc(Cl)c([N+](=O)[O-])c1	MC4R antagonist 41 | cAMP nonselect 31 | MC4R antag conf 50
COc1ccc(-c2c(C)[nH]n3c(=O)c(Cc4ccccc4)c(C)nc23)cc1OC	MC4R antagonist 31 | cAMP nonselect inactive | MC4R antag conf inactive
S=c1[nH]ncn2c1cc1oc3ccccc3c12	MC4R antagonist 34 | cAMP nonselect 22 | MC4R antag conf 41
CC(C)c1ccc(NC(=O)CSc2nc3ccsc3c(=O)n2CCC(=O)O)cc1	MC4R antagonist 35 | cAMP nonselect inactive | MC4R antag conf inactive
C/C(=N\NC(=O)c1ccc(Cl)c(Cl)c1)c1ccccn1	MC4R antagonist 29 | cAMP nonselect 20 | MC4R antag conf inactive
Cc1ccc(-n2nc3c(c2NC(=O)c2ccc(S(=O)(=O)N4CCOCC4)cc2)CSC3)c(C)c1	MC4R antagonist 32.3 (no result: SMARCA2 act) | cAMP nonselect inactive | MC4R antag conf inactive
C=CC(=O)NC1CCCCN(C)C1=O (stereo not given)	none (no result: MC4R antagonist, MC4R ag barr, MPTP block, ATG4B inh)
CC(=O)N1N=C(c2ccccc2)CC1c1cccs1 (stereo not given)	MC4R antagonist 29 | cAMP nonselect inactive | MC4R antag conf inactive
O=C(NCc1ccccc1)[C@@H]1CCCN1C(=O)[C@H]1CCCN1C(=O)c1ccc(F)cc1F	none (no result: MC4R antagonist, MC4R ag barr, MPTP block, ATG4B inh)
CC(NC(=O)COC(=O)CNS(=O)(=O)/C=C/c1ccccc1)c1ccccc1 (stereo not given)	MC4R antagonist 30 | cAMP nonselect inactive | MC4R antag conf inactive
COc1ccc(C(=O)CCN2CCCC(C)C2)cc1 (stereo not given)	none
CC1=C(C(=O)OCc2ccccc2)C(c2ccccc2)NC(=O)N1 (stereo not given)	none
O=c1cc(-c2ccc(F)cc2)oc2ccccc12	none
CN(C(=O)c1cccc(NC(=O)Cc2ccc(NC(=O)C3CCN(C(=O)CCc4ccccc4)CC3)cc2)c1)C1CCCC1	none (no result: MC4R antagonist, MC4R ag barr, MPTP block, ATG4B inh)
COC(=O)CSc1nnc(-c2ccc(S(=O)(=O)N3CCCCC3)cc2)o1	MC4R antagonist 33 | cAMP nonselect inactive | MC4R antag conf 44
COCc1[nH]nc2c1C(c1ccc(C)cc1)NC2=O (stereo not given)	none (no result: MC4R antagonist, MC4R ag barr, MPTP block, ATG4B inh)
CCC(CC)C(=O)N(C)c1c(C)nc2c(OCCOc3ccc(F)cc3)cccn12	MC4R antagonist 30.5 (no result: ATG4B inh) | cAMP nonselect inactive | MC4R antag conf inactive
CC(C)(C)N(Cc1cn(CC2CCCCC2)nn1)S(=O)(=O)c1ccccc1Br	none (no result: MC4R antagonist, MC4R ag barr, MPTP block, ATG4B inh)
CC(C)(C)OC(=O)NCc1ccc(NC(=O)c2nc[nH]c2C(=O)NCCCNC(=O)c2[nH]cnc2C(=O)Nc2ccc(CNC(=O)OC(C)(C)C)cc2)cc1	MC4R antagonist 31, MC4R ag barr 8.7 (no result: SMARCA2 act) | cAMP nonselect inactive | MC4R antag conf inactive
COCC(=O)N1CCC(C(=O)NC2CCCc3ccccc32)CC1 (stereo not given)	none (no result: MC4R antagonist, MC4R ag barr, MPTP block, ATG4B inh)
COc1ccc(C(O)c2ncc(-c3cccc(C(F)(F)F)c3)[nH]2)cc1F (stereo not given)	none (no result: ATG4B inh)
COc1cccc(CNS(=O)(=O)/C=C/c2ccc(OC)c(OC)c2)c1	MC4R antagonist 34 | cAMP nonselect inactive | MC4R antag conf inactive
CCOc1ccc(N2C(=O)C3C(c4ccccc4F)NN(C(=O)c4ccc(C)cc4)C3C2=O)cc1 (stereo not given)	MC4R antagonist 30.5 | cAMP nonselect inactive | MC4R antag conf inactive
COC(=O)[C@H]1C[C@@]2(Oc3ccc(Br)cc3)c3ccccc3N(C(=O)OC(C)(C)C)[C@H]2N1C(=O)OC(C)(C)C	none (no result: MC4R antagonist, MC4R ag barr, MPTP block, ATG4B inh)
NS(=O)(=O)c1ccc(CCNS(=O)(=O)c2ccc(Cl)nc2)cc1	MC4R antagonist 35 | cAMP nonselect 19 | MC4R antag conf inactive
COc1ccccc1NC(=O)NC1CCS(=O)(=O)C1 (stereo not given)	MC4R antagonist 34 | cAMP nonselect inactive | MC4R antag conf inactive
CC(C)C[C@H](NC(=O)c1ccc(Cl)cc1Cl)C(=O)N1CCC[C@H]1C(=O)NCc1ccccc1	none (no result: MC4R antagonist, MC4R ag barr, MPTP block, ATG4B inh)
COc1ccc(C(CNC(=O)c2cc(F)c(F)c(F)c2F)N2CCOCC2)cc1 (stereo not given)	MC4R antagonist 31 | cAMP nonselect 19 | MC4R antag conf 36
CN(C)c1ccc(/C=N\NC(=O)c2cccc(S(=O)(=O)N(C)C)c2)cc1	none (no result: MC4R antagonist, MC4R ag barr, MPTP block, ATG4B inh)
COc1ccc(C(=O)/C(=C\c2ccco2)N2C=CC=CC2=C(C#N)C#N)cc1	MC4R antagonist 33 (no result: SMARCA2 act) | cAMP nonselect inactive | MC4R antag conf 36
COc1ccc(C(CNC(=O)CSc2ccccc2F)N2CCOCC2)cc1 (stereo not given)	none
